Data: ChEMBL document CHEMBL4354820, “Optimizing Targeted Inhibitors of P-Glycoprotein Using Computational and Structure-Guided Approaches” (J Med Chem, 2019)

Key:
[1] = biological target: T1, ATP-dependent translocase ABCB1 (Homo sapiens, UniProt P08183); assay: Inhibition of P-gp overexpressed in human DU145-TxR cells assessed as increase in cellular accumulation of calcein AM at 2 uM pretreated followed by calcein AM addition by fluorescence imaging analysis; assay type: cell-based
Procedure, shortened: (§1)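 Confluent DU145TXR monolayers in phenol red-free RPMI 1640 given 2 μM inhibitor (DMSO vehicle) and 1 μg mL−1 calcein AM, either added together or after a 6 h inhibitor-only preincubation at 37 °C. Calcein fluorescence (ex 485 / em 535 nm) read over 60 min at 20 min intervals. Six replicates, at least two independent experiments.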

[2] = biological target: T1, ATP-dependent translocase ABCB1; assay: Reversal of P-gp mediated multidrug resistance in human DU145-TxR cells overexpressing P-gp assessed as potentiation of paclitaxel-induced cytotoxicity by measuring fold reduction paclitaxel IC50 at 7 uM after 48 hrs by MTT assay relative to paclitaxel alone; assay type: cell-based
Procedure, shortened: (§2)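 DU145TXR cells seeded at 3000 per well, 24 h later treated 48 h with paclitaxel alone or with 3, 5, 7 or 10 μM inhibitor in complete medium (DMSO vehicle). MTT 4 h, formazan dissolved in DMSO, A570 read, background subtracted, viability relative to DMSO. IC50 by four-parameter nonlinear fit; eight replicates, at least two experiments. Fold values compare paclitaxel alone or with parent inhibitor.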

[3] = biological target: T1, ATP-dependent translocase ABCB1; assay: Reversal of P-gp mediated multidrug resistance in human DU145-TxR cells overexpressing P-gp assessed as potentiation of paclitaxel-induced cytotoxicity by measuring fold reduction paclitaxel IC50 at 5 uM after 48 hrs by MTT assay relative to paclitaxel alone; assay type: cell-based; procedure, shortened: as §2
[4] = biological target: T1, ATP-dependent translocase ABCB1; assay: Reversal of P-gp mediated multidrug resistance in human DU145-TxR cells overexpressing P-gp assessed as potentiation of paclitaxel-induced cytotoxicity by measuring fold reduction paclitaxel IC50 at 3 uM after 48 hrs by MTT assay relative to paclitaxel alone; assay type: cell-based; procedure, shortened: as §2
[5] = biological target: T1, ATP-dependent translocase ABCB1; assay: Reversal of P-gp mediated multidrug resistance in human DU145-TxR cells overexpressing P-gp assessed as potentiation of paclitaxel-induced cytotoxicity by measuring fold reduction paclitaxel IC50 at 3 uM after 48 hrs by MTT assay relative to parent compound; assay type: cell-based; procedure, shortened: as §2
[6] = biological target: T1, ATP-dependent translocase ABCB1; assay: Reversal of P-gp mediated multidrug resistance in human DU145-TxR cells overexpressing P-gp assessed as potentiation of paclitaxel-induced cytotoxicity by measuring fold reduction paclitaxel IC50 at 10 uM after 48 hrs by MTT assay relative to paclitaxel alone; assay type: cell-based; procedure, shortened: as §2
[7] = biological target: T1, ATP-dependent translocase ABCB1; assay: Reversal of P-gp mediated multidrug resistance in human DU145-TxR cells overexpressing P-gp assessed as potentiation of paclitaxel-induced cytotoxicity by measuring fold reduction paclitaxel IC50 at 5 uM after 48 hrs by MTT assay relative to parent compound; assay type: cell-based; procedure, shortened: as §2
[8] = biological target: T1, ATP-dependent translocase ABCB1; assay: Reversal of P-gp mediated multidrug resistance in human DU145-TxR cells overexpressing P-gp assessed as potentiation of paclitaxel-induced cytotoxicity by measuring fold reduction paclitaxel IC50 at 7 uM after 48 hrs by MTT assay relative to parent compound; assay type: cell-based; procedure, shortened: as §2
[9] = biological target: T1, ATP-dependent translocase ABCB1; assay: Reversal of P-gp mediated multidrug resistance in human DU145-TxR cells overexpressing P-gp assessed as potentiation of paclitaxel-induced cytotoxicity by measuring fold reduction paclitaxel IC50 at 10 uM after 48 hrs by MTT assay relative to parent compound; assay type: cell-based; procedure, shortened: as §2
[10] = biological target: T1, ATP-dependent translocase ABCB1; assay: Inhibition of P-gp overexpressed in human DU145-TxR cells assessed as increase in cellular accumulation of calcein AM at 2 uM preincubated for 6 hrs followed by calcein AM addition by fluorescence imaging analysis; assay type: cell-based; procedure, shortened: as §1
[11] = biological target: T2, P-glycoprotein (ABCB1, mouse MDR3) ATPase (Mus musculus, UniProt P21447); assay: Effect on verampil-mediated ATPase hydrolysis of recombinant mouse MDR3 expressed in Pichia pastoris measured after 30 mins in presence of NADH by coupled enzyme assay (reference value: 100 +/- 8 %); parameters: scale not given: the % may be the effect or the level left; conditions: recombinant mouse MDR3 (P-gp) expressed in Pichia pastoris, read-out: Activity
[12] = biological target: T2, P-glycoprotein (ABCB1, mouse MDR3) ATPase; assay: Effect on basal ATPase hydrolysis of recombinant mouse MDR3 expressed in Pichia pastoris measured after 30 mins in presence of NADH by coupled enzyme assay (reference value: 100 +/- 7 %); parameters: scale not given: the % may be the effect or the level left; conditions: recombinant mouse MDR3 (P-gp) expressed in Pichia pastoris, read-out: Activity
[13] = biological target: T1, ATP-dependent translocase ABCB1; assay: Ratio of inhibition of P-gp overexpressed in human DU145-TxR cells assessed as increase in intracellular compound accumulation after 2.5 hrs in presence of tariquidar by LC-MS/MS analysis to Inhibition of P-gp overexpressed in human DU145-TxR cells assessed as decrease in intracellular compound accumulation after 2.5 hrs in absence of tariquidar by LC-MS/MS analysis; assay type: cell-based
Procedure, shortened: (§3)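 P-gp-overexpressing DU145TXR cells exposed to test compounds with or without tariquidar. Intracellular compound measured by LC–MS/MS, with daunorubicin as a transported-substrate control. Ratio is accumulation with tariquidar divided by accumulation without.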

[14] = biological target: T3, P-glycoprotein (ABCB1, MDR1) ATPase (Homo sapiens, UniProt P08183); assay: Inhibition of verampil-stimulated ATPase hydrolysis in recombinant human MDR1 expressed in Pichia pastoris measured after 30 mins in presence of NADH by coupled enzyme assay (reference value: 100 +/- 6 %); parameters: scale not given: the % may be the effect or the level left; conditions: recombinant human MDR1 (P-gp) expressed in Pichia pastoris
[15] = biological target: T3, P-glycoprotein (ABCB1, MDR1) ATPase; assay: Basal ATPase hydrolysis in recombinant human MDR1 expressed in Pichia pastoris measured after 30 mins in presence of NADH by coupled enzyme assay (reference value: 100 +/- 5 %); parameters: scale not given: the % may be the effect or the level left; conditions: recombinant human MDR1 (P-gp) expressed in Pichia pastoris
[16] = biological target: P-glycoprotein 1 Abcb1a (Mus musculus); assay: Inhibition of spin-labelled adenine nucleotide interaction with mouse MDR3 P-gp expressed in Escherichia coli BL21 (DE3) assessed as apparent dissociation constant by ESR analysis (reference value: 36.5 +/- 3.6 uM)
[17] = tested on: P-glycoprotein 1 Abcb1a (Mus musculus); assay: Inhibition of 2',3'-(2,2,5,5,-tetramethyl-3-pyrroline-l-oxyl-3-carboxylic acid ester)ATP interaction with mouse MDR3 P-gp expressed in Escherichia coli BL21 (DE3) assessed as reduction in ATP binding from 2 to 1 of nucleotide to mol of protein by ESR analysis (reference value: 1.8 +/- 0.1)
[18] = biological target: T1, ATP-dependent translocase ABCB1; assay: Inhibition of P-gp overexpressed in human DU145-TxR cells assessed as increase in intracellular compound accumulation after 2.5 hrs in presence of tariquidar by LC-MS/MS analysis; assay type: cell-based; procedure, shortened: as §3
[19] = biological target: T3, P-glycoprotein (ABCB1, MDR1) ATPase; assay: Effect on basal ATPase hydrolysis of recombinant human MDR1 expressed in Pichia pastoris measured after 30 mins in presence of NADH by coupled enzyme assay (reference value: 100 +/- 5 %); parameters: scale not given: the % may be the effect or the level left; conditions: recombinant human MDR1 (P-gp) expressed in Pichia pastoris, read-out: Activity
[20] = biological target: T2, P-glycoprotein (ABCB1, mouse MDR3) ATPase; assay: Inhibition of verampil-stimulated ATPase hydrolysis in recombinant mouse MDR3 expressed in Pichia pastoris measured after 30 mins in presence of NADH by coupled enzyme assay (reference value: 100 +/- 8 %); parameters: scale not given: the % may be the effect or the level left; conditions: recombinant mouse MDR3 (P-gp) expressed in Pichia pastoris
[21] = biological target: T2, P-glycoprotein (ABCB1, mouse MDR3) ATPase; assay: Stimulation of verampil-mediated ATPase hydrolysis in recombinant mouse MDR3 expressed in Pichia pastoris measured after 30 mins in presence of NADH by coupled enzyme assay (reference value: 100 +/- 8 %); parameters: scale not given: the % may be the effect or the level left; conditions: recombinant mouse MDR3 (P-gp) expressed in Pichia pastoris, read-out: Activity

T3 sequence (P08183 whole entry): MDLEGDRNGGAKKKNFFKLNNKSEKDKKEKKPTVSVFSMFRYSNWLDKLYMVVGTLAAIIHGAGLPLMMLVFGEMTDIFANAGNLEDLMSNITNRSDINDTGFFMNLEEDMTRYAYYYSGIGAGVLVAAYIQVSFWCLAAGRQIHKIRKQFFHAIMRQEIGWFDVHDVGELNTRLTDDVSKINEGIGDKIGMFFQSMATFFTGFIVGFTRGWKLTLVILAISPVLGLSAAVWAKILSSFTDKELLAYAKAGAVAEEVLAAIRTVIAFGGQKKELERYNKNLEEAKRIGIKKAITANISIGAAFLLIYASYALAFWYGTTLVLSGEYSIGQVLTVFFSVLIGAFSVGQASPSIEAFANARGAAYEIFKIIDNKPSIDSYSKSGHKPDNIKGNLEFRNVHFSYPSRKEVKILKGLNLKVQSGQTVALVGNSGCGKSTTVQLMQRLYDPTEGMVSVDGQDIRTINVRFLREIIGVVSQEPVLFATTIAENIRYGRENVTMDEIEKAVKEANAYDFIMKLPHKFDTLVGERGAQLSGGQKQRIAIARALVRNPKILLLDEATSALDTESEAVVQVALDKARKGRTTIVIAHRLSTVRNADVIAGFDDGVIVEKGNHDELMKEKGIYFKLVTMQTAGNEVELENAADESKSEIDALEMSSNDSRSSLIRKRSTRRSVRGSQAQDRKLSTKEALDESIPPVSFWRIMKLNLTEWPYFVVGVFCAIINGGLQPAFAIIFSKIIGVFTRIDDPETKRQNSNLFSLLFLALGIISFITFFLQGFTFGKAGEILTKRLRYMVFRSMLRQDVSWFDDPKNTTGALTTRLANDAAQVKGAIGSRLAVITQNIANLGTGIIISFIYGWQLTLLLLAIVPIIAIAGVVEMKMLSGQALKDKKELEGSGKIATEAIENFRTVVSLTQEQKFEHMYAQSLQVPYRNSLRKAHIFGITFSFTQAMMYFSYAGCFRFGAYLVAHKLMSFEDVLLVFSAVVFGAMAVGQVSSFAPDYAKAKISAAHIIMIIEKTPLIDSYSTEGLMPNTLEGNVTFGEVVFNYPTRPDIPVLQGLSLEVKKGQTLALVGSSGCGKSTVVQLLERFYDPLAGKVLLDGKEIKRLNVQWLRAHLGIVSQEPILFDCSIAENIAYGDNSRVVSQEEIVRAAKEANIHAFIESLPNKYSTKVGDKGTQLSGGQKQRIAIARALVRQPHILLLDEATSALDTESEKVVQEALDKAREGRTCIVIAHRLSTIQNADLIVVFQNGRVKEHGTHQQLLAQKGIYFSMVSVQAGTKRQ
T1 sequence (P08183 whole entry): as above
T2 sequence (P21447 whole entry): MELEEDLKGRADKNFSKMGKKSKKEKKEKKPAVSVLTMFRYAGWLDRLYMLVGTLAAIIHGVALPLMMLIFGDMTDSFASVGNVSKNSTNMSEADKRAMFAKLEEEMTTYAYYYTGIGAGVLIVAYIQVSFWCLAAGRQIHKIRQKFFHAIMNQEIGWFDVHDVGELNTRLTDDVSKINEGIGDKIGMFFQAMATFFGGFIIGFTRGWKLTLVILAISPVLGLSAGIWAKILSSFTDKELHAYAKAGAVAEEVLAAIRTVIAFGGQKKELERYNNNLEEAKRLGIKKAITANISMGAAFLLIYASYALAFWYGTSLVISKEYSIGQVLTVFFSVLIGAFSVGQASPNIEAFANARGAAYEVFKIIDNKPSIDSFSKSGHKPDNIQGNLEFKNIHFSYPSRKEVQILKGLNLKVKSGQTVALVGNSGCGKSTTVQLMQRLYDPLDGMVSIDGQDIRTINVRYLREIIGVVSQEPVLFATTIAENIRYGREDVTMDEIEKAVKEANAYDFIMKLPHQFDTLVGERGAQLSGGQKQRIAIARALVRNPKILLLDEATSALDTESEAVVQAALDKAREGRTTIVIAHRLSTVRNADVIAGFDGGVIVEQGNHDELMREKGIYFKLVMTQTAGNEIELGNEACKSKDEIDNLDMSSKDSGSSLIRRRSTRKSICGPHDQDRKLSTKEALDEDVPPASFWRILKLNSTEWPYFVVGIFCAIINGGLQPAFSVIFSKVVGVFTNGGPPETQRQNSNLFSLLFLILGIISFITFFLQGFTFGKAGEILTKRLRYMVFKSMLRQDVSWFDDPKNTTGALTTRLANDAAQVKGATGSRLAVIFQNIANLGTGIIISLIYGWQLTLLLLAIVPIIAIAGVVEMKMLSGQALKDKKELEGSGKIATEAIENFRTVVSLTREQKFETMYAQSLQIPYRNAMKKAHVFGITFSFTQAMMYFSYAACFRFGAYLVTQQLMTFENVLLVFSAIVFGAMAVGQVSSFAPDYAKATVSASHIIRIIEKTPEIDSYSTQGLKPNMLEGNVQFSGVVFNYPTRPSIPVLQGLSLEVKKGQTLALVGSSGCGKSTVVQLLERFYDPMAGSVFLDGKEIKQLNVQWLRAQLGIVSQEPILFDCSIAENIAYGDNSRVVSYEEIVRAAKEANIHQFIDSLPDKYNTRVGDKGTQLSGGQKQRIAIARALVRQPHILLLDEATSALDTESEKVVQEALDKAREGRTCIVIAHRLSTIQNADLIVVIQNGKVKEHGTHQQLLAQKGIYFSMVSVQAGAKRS

Cc1cc(C)c(-c2cc(NC(=O)CSCC(=O)c3ccc4c(c3)Cc3ccccc3-4)n(-c3ccccc3)n2)cc1C
inhibition (INH) [1]: Active
fold change (FC) [2]: 34
fold change (FC) [3]: 14
fold change (FC) [4]: 8
fold change (FC) [5]: 2.4
fold change (FC) [6]: 37
fold change (FC) [7]: 1.3
fold change (FC) [8]: 1
fold change (FC) [9]: 0.4
inhibition (INH) [10]: Active
Activity at 0.5 h [11]: 108%
Activity at 0.5 h [12]: 105%
Ratio [13]: 1.1
Activity at 0.5 h [14]: 64%
Activity at 0.5 h [15]: 69%
Kd [16]: 23.1 µM
Activity [17]: 1.7

Cc1cc(C)c(-c2cc(NC(=O)CSCC(=O)NCc3ccc(F)cc3)n(-c3ccccc3)n2)cc1C
inhibition (INH) [1]: Active
fold change (FC) [2]: 11
fold change (FC) [3]: 5.6
fold change (FC) [4]: 4.6
fold change (FC) [5]: 1.4
fold change (FC) [6]: 16
fold change (FC) [7]: 0.5
fold change (FC) [8]: 0.3
fold change (FC) [9]: 0.2
inhibition (INH) [10]: Active
Activity at 0.5 h [11]: 98%
Activity at 0.5 h [12]: 143%
inhibition (INH) [18]: Active
Ratio [13]: 1.3
Activity at 0.5 h [14]: 59%
Activity at 0.5 h [19]: 95%
Kd [16]: 25.7 µM
Activity [17]: 1.9

Cc1cc(C)c(-c2cc(NC(=O)CSCC(=O)N3c4ccccc4CCc4ccccc43)n(-c3ccccc3)n2)cc1C
inhibition (INH) [1]: Active
fold change (FC) [2]: 353
fold change (FC) [3]: 41
fold change (FC) [4]: 13
fold change (FC) [5]: 3.8
fold change (FC) [6]: 530
fold change (FC) [7]: 3.7
fold change (FC) [8]: 10
fold change (FC) [9]: 5
inhibition (INH) [10]: Active
Activity at 0.5 h [20]: 50%
Activity at 0.5 h [12]: 88%
Ratio [13]: 1
Activity at 0.5 h [14]: 62%
Activity at 0.5 h [19]: 83%
Kd [16]: 36.9 µM
Activity [17]: 1.8

Cc1cc(C)c(-c2cc(NC(=O)CSc3nnc4c(n3)[nH]c3ccccc34)n(-c3ccccc3)n2)cc1C
inhibition (INH) [1]: Active
fold change (FC) [2]: 125
fold change (FC) [3]: 101
fold change (FC) [4]: 5
fold change (FC) [5]: 1.5
fold change (FC) [6]: 125
fold change (FC) [7]: 9.2
fold change (FC) [8]: 3.4
fold change (FC) [9]: 3.4
inhibition (INH) [10]: Active
Activity at 0.5 h [20]: 68%
Activity at 0.5 h [12]: 101%
Ratio [13]: 1
Activity at 0.5 h [14]: 66%
Activity at 0.5 h [19]: 87%
Kd [16]: 24.1 µM
Activity [17]: 1.8

COc1cc(NC(=O)CSCC(=O)Nc2cc(-c3cc(C)c(C)cc3C)nn2-c2ccccc2)cc(OC)c1OC
inhibition (INH) [1]: Active
fold change (FC) [2]: 3312
fold change (FC) [3]: 1116
fold change (FC) [4]: 11
fold change (FC) [5]: 3.4
fold change (FC) [6]: 30286
fold change (FC) [7]: 102
fold change (FC) [8]: 92
fold change (FC) [9]: 300
inhibition (INH) [10]: Active
Activity at 0.5 h [21]: 194%
inhibition (INH) [18]: Active
Ratio [13]: 1.9
Activity at 0.5 h [14]: 61%
Activity at 0.5 h [19]: 89%
Kd [16]: 20.1 µM
Activity [17]: 1.2

Cc1cc(C)c(-c2cc(NC(=O)CSc3n[nH]c(C4CC4)n3)n(-c3ccccc3)n2)cc1C
inhibition (INH) [1]: Active
fold change (FC) [2]: 36
fold change (FC) [3]: 11
fold change (FC) [4]: 3
fold change (FC) [5]: 1
fold change (FC) [6]: 101
fold change (FC) [7]: 1
fold change (FC) [8]: 1
fold change (FC) [9]: 1
inhibition (INH) [10]: Active
Activity at 0.5 h [20]: 49%
Activity at 0.5 h [12]: 95%
Ratio [13]: 1
Activity at 0.5 h [14]: 62%
Kd [16]: 71 µM
Activity [17]: 1.9
